According to ChEMBL document CHEMBL1817551, “Design of small molecule inhibitors of acetyl-CoA carboxylase 1 and 2 showing reduction of hepatic malonyl-CoA levels in vivo in obese Zucker rats” (Bioorg Med Chem, 2011):
Values after ≈ are worked out from the molar mass of the structure shown.

Experiments:
[1] = Intrinsic clearance in human liver microsome at 1 uM after 30 mins by LC-UV/MS analysis; format: ADME; conditions: liver microsomes
[2] = biological target: Acetyl-CoA carboxylase 1 (Homo sapiens, UniProt Q13085); assay: Inhibition of human recombinant his-tagged ACC1 expressed in baculovirus/Sf9 cell assessed as inorganic phosphate formation […] measured after 1.5 hrs by Malachite green reagent method
[3] = Lipophilicity, log D of the compound; format: physicochemical; conditions: octanol/water
[4] = Solubility of the compound after 16 hrs by LC-UV/MS analysis; format: physicochemical
[5] = biological target: Acetyl-CoA carboxylase 2 (Homo sapiens, UniProt O00763); assay: Inhibition of human recombinant his-tagged ACC2 expressed in baculovirus/Sf9 cell assessed as inorganic phosphate formation […] measured after 1.5 hrs by Malachite green reagent method
Chain of Acetyl-CoA carboxylase 2 (O00763 whole entry): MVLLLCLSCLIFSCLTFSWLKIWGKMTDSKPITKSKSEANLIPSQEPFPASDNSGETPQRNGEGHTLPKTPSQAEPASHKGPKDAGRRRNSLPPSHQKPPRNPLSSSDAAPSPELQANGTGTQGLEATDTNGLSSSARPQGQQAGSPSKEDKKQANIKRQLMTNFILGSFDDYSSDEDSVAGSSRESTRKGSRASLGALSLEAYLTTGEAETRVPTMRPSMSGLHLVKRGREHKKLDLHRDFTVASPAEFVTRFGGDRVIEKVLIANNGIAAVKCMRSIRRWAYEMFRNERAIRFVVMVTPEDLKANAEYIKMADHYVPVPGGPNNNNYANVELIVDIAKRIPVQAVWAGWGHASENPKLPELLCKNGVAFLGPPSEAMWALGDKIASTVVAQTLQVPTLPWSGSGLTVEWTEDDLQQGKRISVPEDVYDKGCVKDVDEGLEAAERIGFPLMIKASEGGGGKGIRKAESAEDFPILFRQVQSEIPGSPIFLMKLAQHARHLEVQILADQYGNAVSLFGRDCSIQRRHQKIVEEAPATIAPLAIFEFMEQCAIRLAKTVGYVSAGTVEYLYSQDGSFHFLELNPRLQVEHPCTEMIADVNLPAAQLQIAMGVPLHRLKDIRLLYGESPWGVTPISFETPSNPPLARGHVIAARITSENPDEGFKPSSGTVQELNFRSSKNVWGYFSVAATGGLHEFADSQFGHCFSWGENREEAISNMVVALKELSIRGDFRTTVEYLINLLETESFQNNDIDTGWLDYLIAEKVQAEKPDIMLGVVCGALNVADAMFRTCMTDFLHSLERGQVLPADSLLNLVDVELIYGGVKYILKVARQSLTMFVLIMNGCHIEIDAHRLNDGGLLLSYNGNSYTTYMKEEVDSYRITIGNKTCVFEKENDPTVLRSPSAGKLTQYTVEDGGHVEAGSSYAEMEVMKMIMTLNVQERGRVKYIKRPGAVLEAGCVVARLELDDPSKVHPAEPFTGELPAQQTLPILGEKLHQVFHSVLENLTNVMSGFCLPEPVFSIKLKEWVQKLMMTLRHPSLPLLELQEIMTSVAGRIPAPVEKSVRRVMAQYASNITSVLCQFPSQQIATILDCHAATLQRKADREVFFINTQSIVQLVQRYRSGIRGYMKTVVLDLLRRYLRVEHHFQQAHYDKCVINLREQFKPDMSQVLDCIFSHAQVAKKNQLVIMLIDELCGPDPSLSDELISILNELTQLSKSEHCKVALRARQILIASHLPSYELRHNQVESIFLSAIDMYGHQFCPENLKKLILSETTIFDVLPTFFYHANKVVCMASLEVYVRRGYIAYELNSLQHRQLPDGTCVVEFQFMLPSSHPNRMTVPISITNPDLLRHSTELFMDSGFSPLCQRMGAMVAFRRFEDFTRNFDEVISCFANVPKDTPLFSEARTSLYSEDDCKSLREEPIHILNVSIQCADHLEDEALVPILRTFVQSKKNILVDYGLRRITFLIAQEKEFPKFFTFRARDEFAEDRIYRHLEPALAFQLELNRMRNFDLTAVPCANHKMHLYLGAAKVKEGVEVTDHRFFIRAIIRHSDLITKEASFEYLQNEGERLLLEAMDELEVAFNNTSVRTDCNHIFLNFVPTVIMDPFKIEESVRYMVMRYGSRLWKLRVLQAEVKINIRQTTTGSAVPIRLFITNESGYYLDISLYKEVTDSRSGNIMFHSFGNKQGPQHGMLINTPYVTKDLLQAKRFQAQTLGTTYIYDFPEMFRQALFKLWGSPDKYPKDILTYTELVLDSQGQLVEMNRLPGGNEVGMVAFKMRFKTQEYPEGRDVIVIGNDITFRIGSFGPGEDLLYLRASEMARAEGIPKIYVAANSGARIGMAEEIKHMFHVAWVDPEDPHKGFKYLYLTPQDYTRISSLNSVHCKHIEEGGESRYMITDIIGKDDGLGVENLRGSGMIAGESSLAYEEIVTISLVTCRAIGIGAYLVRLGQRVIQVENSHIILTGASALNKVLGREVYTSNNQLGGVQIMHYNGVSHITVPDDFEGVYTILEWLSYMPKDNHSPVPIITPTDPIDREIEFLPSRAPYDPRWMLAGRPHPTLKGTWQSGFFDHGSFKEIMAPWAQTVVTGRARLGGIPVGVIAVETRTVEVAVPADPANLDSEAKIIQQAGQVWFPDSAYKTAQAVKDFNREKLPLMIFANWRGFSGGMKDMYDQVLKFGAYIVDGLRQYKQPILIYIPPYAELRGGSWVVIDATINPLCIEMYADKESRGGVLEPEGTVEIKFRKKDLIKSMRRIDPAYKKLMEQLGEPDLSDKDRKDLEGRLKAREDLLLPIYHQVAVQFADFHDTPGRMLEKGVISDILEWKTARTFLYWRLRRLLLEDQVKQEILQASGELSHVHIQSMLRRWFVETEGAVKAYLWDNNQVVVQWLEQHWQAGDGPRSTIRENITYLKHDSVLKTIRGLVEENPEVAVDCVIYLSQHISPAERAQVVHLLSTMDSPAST

[6] = biological target: CYP2D6 (Homo sapiens, UniProt P10635); assay: Inhibition of CYP2D6 at 13 uM; format: ADME
[7] = biological target: CYP3A4 (Homo sapiens, UniProt P08684); assay: Inhibition of CYP3A4 at 13 uM; format: ADME
[8] = biological target: CYP2C9 (Homo sapiens, UniProt P11712); assay: Inhibition of CYP2C9 at 13 uM; format: ADME
[9] = biological target: CYP2C19 (Homo sapiens, UniProt P33261); assay: Inhibition of CYP2C19 at 13 uM; format: ADME
[10] = biological target: T1, CYP1A2 (Homo sapiens, UniProt P05177); assay: Inhibition of CYP1A2 at 13 uM; format: ADME
T1 sequence (P05177 whole entry): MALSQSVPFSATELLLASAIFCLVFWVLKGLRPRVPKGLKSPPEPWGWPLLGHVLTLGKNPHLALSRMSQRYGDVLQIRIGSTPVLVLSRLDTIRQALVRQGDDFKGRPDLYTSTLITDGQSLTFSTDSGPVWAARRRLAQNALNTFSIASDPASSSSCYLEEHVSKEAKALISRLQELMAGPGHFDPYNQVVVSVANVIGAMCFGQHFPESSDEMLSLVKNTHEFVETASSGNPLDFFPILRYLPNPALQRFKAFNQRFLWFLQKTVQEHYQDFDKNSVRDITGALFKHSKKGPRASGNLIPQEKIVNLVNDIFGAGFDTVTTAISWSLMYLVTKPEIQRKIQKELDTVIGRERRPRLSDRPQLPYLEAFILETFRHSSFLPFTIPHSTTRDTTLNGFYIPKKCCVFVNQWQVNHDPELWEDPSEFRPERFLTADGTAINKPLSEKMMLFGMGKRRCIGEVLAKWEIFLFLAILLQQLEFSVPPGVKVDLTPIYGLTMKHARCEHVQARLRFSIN

[11] = biological target: Cytochrome P450 2C9 (Homo sapiens, UniProt P11712); assay: Inhibition of CYP2C9; format: ADME
[12] = biological target: T2, Cytochrome P450 1A2 (Homo sapiens, UniProt P05177); assay: Inhibition of CYP1A2; format: ADME
T2 sequence (P05177 whole entry): T1 sequence (P05177 whole entry)

[13] = biological target: Cytochrome P450 3A4 (Homo sapiens, UniProt P08684); assay: Inhibition of CYP3A4; format: ADME
[14] = Clearance in Sprague-Dawley rat at 3 to 5 umol/kg, iv; format: ADME, organism-based; conditions: in vivo
[15] = tested on: Rattus norvegicus; assay: Antiobesity activity in obese Zucker rat assessed as reduction in hepatic malonyl-coA level, iv administered 2 hrs; format: functional; design: scale not given: the % may be the effect or the level left
Procedure, shortened: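 Obese Zucker rats were anaesthetized with Inactin (180 mg/kg ip), tracheotomized and fitted with carotid and jugular catheters. After 1.5 h post-surgery stabilization at 37.5 °C, compound or vehicle was infused iv; lean vehicle controls were included. Hepatic malonyl-CoA was measured by ion-pair HPLC–negative ESI MS/MS against a ¹³C₃ internal standard and related to plasma free exposure (fu×Cp/rat ACC2 IC50).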

[16] = Clearance in C57BL/6 mouse at 33 umol/kg, iv and po; format: ADME, organism-based; conditions: in vivo
[17] = Volume of distribution in C57BL/6 mouse at 33 umol/kg, iv and po; format: ADME, organism-based; conditions: in vivo
[18] = Half life in C57BL/6 mouse at 33 umol/kg, po; format: ADME, organism-based; conditions: in vivo
[19] = Oral bioavailability in C57BL/6 mouse at 33 umol/kg; format: ADME, organism-based; conditions: in vivo
[20] = Fraction unbound in human plasma at 10 uM after 18 hrs by equilibrium dialysis method; format: ADME, cell-free
[21] = Fraction unbound in rat plasma at 10 uM after 18 hrs by equilibrium dialysis method; format: ADME, cell-free
[22] = tested on: Rattus norvegicus; assay: Ratio of […] to fraction unbound in Sprague-Dawley rat at 3 to 5 umol/kg, iv; format: ADME, organism-based; conditions: in vivo
[23] = biological target: Acetyl-CoA carboxylase 1 (Rattus norvegicus, UniProt P11497); assay: Inhibition of rat ACC1 assessed as inorganic phosphate generation preincubated for 5 mins measured after 1.5 hrs using Malachite green reagent method
[24] = Clearance in C57BL/6 mouse at 5 umol/kg, iv and 10 umol/kg, po; format: ADME, organism-based; conditions: in vivo
[25] = Oral bioavailability in C57BL/6 mouse at 10 umol/kg; format: ADME, organism-based; conditions: in vivo
[26] = Volume of distribution in C57BL/6 mouse at 5 umol/kg, iv and 10 umol/kg, po; format: ADME, organism-based; conditions: in vivo
[27] = biological target: Acetyl-Coenzyme A carboxylase 2 (Rattus norvegicus, UniProt Q1HEC0); assay: Inhibition of ACC2 […] preincubated for 15 mins measured after 1.5 hrs using Malachite green reagent method
Chain of Acetyl-Coenzyme A carboxylase 2 (Q1HEC0 whole entry): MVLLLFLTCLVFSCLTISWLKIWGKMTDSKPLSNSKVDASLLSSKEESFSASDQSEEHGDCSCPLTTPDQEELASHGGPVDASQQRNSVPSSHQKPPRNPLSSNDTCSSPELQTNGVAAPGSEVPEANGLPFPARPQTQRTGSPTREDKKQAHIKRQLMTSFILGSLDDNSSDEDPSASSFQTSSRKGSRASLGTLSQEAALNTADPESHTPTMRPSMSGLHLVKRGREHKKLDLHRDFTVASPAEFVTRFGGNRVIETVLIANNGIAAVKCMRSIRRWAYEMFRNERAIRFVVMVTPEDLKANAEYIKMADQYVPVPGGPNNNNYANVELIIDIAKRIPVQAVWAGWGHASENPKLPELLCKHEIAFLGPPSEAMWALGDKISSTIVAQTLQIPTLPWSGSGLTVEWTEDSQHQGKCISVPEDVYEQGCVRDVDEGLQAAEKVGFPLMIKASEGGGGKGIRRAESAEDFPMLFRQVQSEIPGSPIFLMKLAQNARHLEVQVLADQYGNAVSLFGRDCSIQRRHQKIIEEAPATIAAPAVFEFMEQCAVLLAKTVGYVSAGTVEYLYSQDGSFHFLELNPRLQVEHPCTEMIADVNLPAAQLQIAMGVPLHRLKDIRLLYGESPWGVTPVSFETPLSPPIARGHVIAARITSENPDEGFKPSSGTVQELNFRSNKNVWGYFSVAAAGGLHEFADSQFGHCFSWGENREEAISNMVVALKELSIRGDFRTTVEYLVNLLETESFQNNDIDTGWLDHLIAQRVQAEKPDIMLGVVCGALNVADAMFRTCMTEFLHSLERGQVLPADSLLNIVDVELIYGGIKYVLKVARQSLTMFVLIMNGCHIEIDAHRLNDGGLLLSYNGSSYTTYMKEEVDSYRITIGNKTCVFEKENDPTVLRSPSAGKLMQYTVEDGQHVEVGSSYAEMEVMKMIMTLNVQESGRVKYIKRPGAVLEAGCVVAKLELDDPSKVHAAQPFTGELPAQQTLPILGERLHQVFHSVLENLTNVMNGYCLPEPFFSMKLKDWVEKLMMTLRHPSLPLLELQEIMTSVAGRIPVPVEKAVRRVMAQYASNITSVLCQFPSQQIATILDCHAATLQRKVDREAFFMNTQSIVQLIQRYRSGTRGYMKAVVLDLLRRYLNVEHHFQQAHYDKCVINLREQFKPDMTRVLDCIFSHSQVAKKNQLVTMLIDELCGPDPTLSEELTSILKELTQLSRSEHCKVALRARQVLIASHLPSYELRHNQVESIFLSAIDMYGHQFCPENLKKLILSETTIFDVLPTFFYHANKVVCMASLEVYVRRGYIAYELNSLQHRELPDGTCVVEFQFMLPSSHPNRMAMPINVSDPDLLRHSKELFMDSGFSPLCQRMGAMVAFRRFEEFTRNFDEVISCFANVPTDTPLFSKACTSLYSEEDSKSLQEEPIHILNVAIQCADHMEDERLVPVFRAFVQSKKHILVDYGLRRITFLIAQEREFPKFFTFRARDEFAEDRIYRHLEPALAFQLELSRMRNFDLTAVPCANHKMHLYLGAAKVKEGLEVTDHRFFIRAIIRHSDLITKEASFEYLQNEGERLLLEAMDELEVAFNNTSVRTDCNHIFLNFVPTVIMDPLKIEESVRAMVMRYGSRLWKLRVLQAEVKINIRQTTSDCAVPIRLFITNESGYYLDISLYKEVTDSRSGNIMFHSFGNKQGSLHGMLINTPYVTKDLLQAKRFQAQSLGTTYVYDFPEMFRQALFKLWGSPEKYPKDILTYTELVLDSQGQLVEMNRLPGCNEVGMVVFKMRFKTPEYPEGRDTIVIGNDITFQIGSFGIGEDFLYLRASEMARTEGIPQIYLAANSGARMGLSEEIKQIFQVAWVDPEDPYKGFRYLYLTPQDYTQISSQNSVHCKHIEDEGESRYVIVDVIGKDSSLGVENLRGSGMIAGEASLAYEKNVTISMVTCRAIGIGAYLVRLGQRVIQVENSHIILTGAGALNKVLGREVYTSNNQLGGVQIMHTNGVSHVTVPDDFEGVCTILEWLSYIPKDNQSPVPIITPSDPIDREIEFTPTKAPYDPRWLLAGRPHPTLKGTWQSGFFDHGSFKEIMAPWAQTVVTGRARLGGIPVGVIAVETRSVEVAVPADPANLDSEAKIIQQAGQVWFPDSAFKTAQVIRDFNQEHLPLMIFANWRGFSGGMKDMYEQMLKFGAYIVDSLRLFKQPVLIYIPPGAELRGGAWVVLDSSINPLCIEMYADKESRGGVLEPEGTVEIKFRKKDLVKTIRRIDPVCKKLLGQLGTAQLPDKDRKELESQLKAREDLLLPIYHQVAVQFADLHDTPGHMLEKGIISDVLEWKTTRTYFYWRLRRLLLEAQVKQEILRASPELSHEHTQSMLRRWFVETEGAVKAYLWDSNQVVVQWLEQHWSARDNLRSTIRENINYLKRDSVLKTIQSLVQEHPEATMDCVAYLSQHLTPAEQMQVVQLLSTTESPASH

[28] = Half life in C57BL/6 mouse at 10 umol/kg, po; format: ADME, organism-based; conditions: in vivo
[29] = species: Homo sapiens; assay: Ratio IC50 for human ACC2 to IC50 for human ACC1
[30] = Apparent permeability from apical to basolateral side of human Caco2 cells at pH 7.4 by LCMS; format: ADME, cell-based; conditions: Caco-2, pH 7.4

SMILES	IC50 [2] [nM]	logD [3]	IC50 [5] [nM]	other results
CC(C)(C)OC(=O)NC[C@H]1CC[C@H](CNC(=O)c2cc(-c3ccncc3)nc3ccccc23)CC1	1100	4.4		microsomal CLint at 1 µM [1]: 146 µL/min/mg; solubility at 16 h [4]: < 1 µM
O=C(c1cc(-c2ccccc2)nc2ccccc12)N1CCN(Cc2ccc3c(c2)OCO3)CC1			3600	
CC(C)(C)OC(=O)NC[C@H]1CC[C@H](CNS(=O)(=O)c2ccc3ccccc3c2)CC1			2500	
CN(C)CCN1CCN(c2cc(C(=O)NC[C@H]3CC[C@H](CNC(=O)OC(C)(C)C)CC3)c3ccccc3n2)CC1	5300	3.4	730	inhibition at 13 µM [6]: < 50%; inhibition at 13 µM [7]: < 50%; microsomal CLint at 1 µM [1]: < 12 µL/min/mg; inhibition at 13 µM [8]: < 50%; inhibition at 13 µM [9]: < 50%; inhibition at 13 µM [10]: < 50%; solubility at 16 h [4]: 73 µM (≈ 40.4 µg/mL)
CC(C)(C)OC(=O)NC[C@H]1CC[C@H](CNC(=O)c2cc(-c3cccc(CN)c3)nc3ccccc23)CC1	240	3.4	52	IC50 [11]: 800 nM; IC50 [12]: 4000 nM; IC50 [13]: 2400 nM; clearance [14]: 104 mL/min/kg; microsomal CLint at 1 µM [1]: 14 µL/min/mg; solubility at 16 h [4]: 8 µM (≈ 4.02 µg/mL)
CC(C)(C)OC(=O)NC[C@H]1CC[C@H](CNC(=O)c2cc(N3CCNCC3)nc3ccccc23)CC1	13000	2.9		
O=C(c1c2ccccc2cc2ccccc12)N1CCC(N2CCC[C@@H](C(=O)N3CCOCC3)C2)CC1				Activity [15]: 50%
CN(C)CCC1CCN(c2cc(C(=O)NC[C@H]3CC[C@H](CNC(=O)OC4CCOCC4)CC3)c3ccccc3n2)CC1		2.3		
CN(C)CCC1CCN(c2cc(C(=O)NC[C@H]3CC[C@H](COC(=O)NC(C)(C)C)CC3)c3ccccc3n2)CC1	9900	3.6	1700	
CN(C)CCC1CCN(c2cc(C(=O)NC[C@H]3CC[C@H](CNC(=O)OCC(C)(C)C)CC3)c3ccccc3n2)CC1	1000	4	130	clearance [16]: 52 mL/min/kg; Vd [17]: 9.6 L/kg; half-life [18]: 2.9 h; bioavailability [19]: 115%
CC(C)(C)OC(=O)NC[C@H]1CC[C@H](CNC(=O)c2cc(-c3ccc(C(=O)O)cc3)nc3ccccc23)CC1	2900	2.5	750	
CC(C)(C)OC(=O)NC[C@H]1CC[C@H](CNC(=O)c2cc(Cl)nc3ccccc23)CC1		4.9		
CC(C)(C)OC(=O)NC[C@H]1CC[C@H](CNC(=O)c2cc(-c3cn[nH]c3)nc3ccccc23)CC1	2300	3.5	570	
Cc1cc(C(=O)NC[C@H]2CC[C@H](CNC(=O)OC(C)(C)C)CC2)cc(-c2ccccc2)n1		5.3		
CC(C)(C)OC(=O)NC[C@H]1CC[C@H](CNS(=O)(=O)c2cc(-c3ccccc3)nc3ccccc23)CC1			690	
CC(C)(C)OC(=O)NC[C@H]1CC[C@H](CNC(=O)c2cc(-c3ccccc3)nc3ccccc23)CC1		5.9	210	fraction unbound at 18 h, 10 µM [20]: 0.001; clearance [14]: 60 mL/min/kg; microsomal CLint at 1 µM [1]: 124 µL/min/mg; fraction unbound at 18 h, 10 µM [21]: 0.005; Ratio [22]: 12000; solubility at 16 h [4]: < 1 µM
CN(C)CCn1cc(-c2cc(C(=O)NC[C@H]3CC[C@H](CNC(=O)OC(C)(C)C)CC3)c3ccccc3n2)cn1	1300	3.6		
CC(C)(C)OC(=O)NC[C@H]1CC[C@H](CNC(=O)c2cc(N3CCC(CCN4CC(O)C4)CC3)nc3ccccc23)CC1	1000	3.6		IC50 [23]: 250 nM; Activity [15]: 50%; fraction unbound at 18 h, 10 µM [20]: 0.033; clearance [24]: 33 mL/min/kg; clearance [14]: 70 mL/min/kg; microsomal CLint at 1 µM [1]: 16 µL/min/mg; bioavailability [25]: 135%; Vd [26]: 3.6 L/kg; IC50 [27]: 150 nM; half-life [28]: 4.3 h; solubility at 16 h [4]: 80 µM (≈ 46.4 µg/mL)
CC(C)(C)OC(=O)NC[C@H]1CC[C@H](CNC(=O)c2cc(N3CCC(CN)CC3)nc3ccccc23)CC1	4300	3.2	690	
CC(C)(C)OC(=O)NC[C@H]1CC[C@H](CNC(=O)c2cc(N3CCC(CCO)CC3)nc3ccccc23)CC1	2300	4.5	230	Ratio IC50 [29]: 10
CN(C)CCOC1CN(c2cc(C(=O)NC[C@H]3CC[C@H](CNC(=O)OC(C)(C)C)CC3)c3ccccc3n2)C1		3		
CC(C)(C)OC(=O)NC[C@H]1CC[C@H](CNC(=O)c2cc(-c3ccccc3)nc3[nH]ccc23)CC1		4.7	780	
CCOC(=O)NC[C@H]1CC[C@H](CNC(=O)c2cc(N3CCC(CCN(C)C)CC3)nc3ccccc23)CC1	8000	2.6	1400	
CC(C)(C)OC(=O)NC[C@H]1CC[C@H](CNC(=O)c2ccnc(-c3ccccc3)c2)CC1		4.7		
Cc1noc(C)c1-c1cc(C(=O)NC[C@H]2CC[C@H](CNC(=O)OC(C)(C)C)CC2)c2ccccc2n1		5		
CC(C)(C)OC(=O)NC[C@H]1CC[C@H](CNC(=O)c2cc(-c3ccc(CN)cc3)nc3ccccc23)CC1	1700	3.2		
CC(C)(C)OC(=O)NC[C@H]1CC[C@@H](CNC(=O)c2cc(-c3ccccc3)nc3ccccc23)CC1			1000	
CC(C)(C)OC(=O)NC[C@H]1CC[C@H](CNC(=O)c2cc(N3CCC(CCN)CC3)nc3ccccc23)CC1	780	3.2	89	Papp A→B [30]: 0.5 ×10⁻⁶ cm/s
